From ChEMBL document CHEMBL4011627, “Hepatitis C Virus NS3/4A Protease Inhibitors Incorporating Flexible P2 Quinoxalines Target Drug Resistant Viral Variants” (J Med Chem, 2017)

Key:
[1] = Inhibition of HCV genotype 1a NS3/4A protease using Ac-DE-Dap(QXL 520)-EE-Abu-psi-[COO]AS-C(5-FAMsp)-NH2 as substrate preincubated for 1 hr followed by substrate addition; parameters: species or system Hepatitis C virus subtype 1a
Procedure, shortened: (§1)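 Protease domain at 2 nM preincubated 1 h at room temperature with inhibitor titrations (at least 12 concentrations) in 50 mM Tris, 5% glycerol, 10 mM DTT, 0.6 mM LDAO, 4% DMSO. Reaction started with fluorogenic substrate (200 nM final) and followed kinetically (ex 485/em 530 nm). Three independent data sets, fit globally to the Morrison equation for Ki.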

Hepatitis C virus [2] = assay: Antiviral activity against HCV genotype 1b Con1 harboring HCV genotype 1a H77 NS3 A156T mutant infected in human HuH7 cells assessed as inhibition of viral replication after 96 hrs by luciferase reporter gene assay; format: functional, cell-based, Hepacivirus hominis; conditions: genotype 1b Con1, Huh-7, 96 h
[3] = Inhibition of HCV genotype 3a NS3/4A protease using Ac-DE-Dap(QXL520)-EE-Abu-psi-[COO]AS-C(5-FAMsp)-NH2 as substrate preincubated for 1 hr followed by substrate addition; parameters: species or system Hepatitis C virus subtype 3a; procedure, shortened: as §1
Hepatitis C virus [4] = assay: Antiviral activity against HCV genotype 1b Con1 harboring HCV genotype 1a H77 NS3 R155K mutant infected in human HuH7 cells assessed as inhibition of viral replication after 96 hrs by luciferase reporter gene assay; format: functional, cell-based, Hepacivirus hominis; conditions: genotype 1b Con1, Huh-7, 96 h
Hepatitis C virus [5] = assay: Antiviral activity against HCV genotype 1b Con1 harboring HCV genotype 1a H77 NS3 D168V mutant infected in human HuH7 cells assessed as inhibition of viral replication after 96 hrs by luciferase reporter gene assay; format: functional, cell-based, Hepacivirus hominis; conditions: genotype 1b Con1, Huh-7, 96 h
Hepatitis C virus [6] = assay: Antiviral activity against HCV genotype 1b Con1 harboring HCV genotype 1a H77 NS3 D168A mutant infected in human HuH7 cells assessed as inhibition of viral replication after 96 hrs by luciferase reporter gene assay; format: functional, cell-based, Hepacivirus hominis; conditions: genotype 1b Con1, Huh-7, 96 h
Hepatitis C virus [7] = assay: Antiviral activity against HCV genotype 1b Con1 harboring HCV genotype 1a H77 NS3 infected in human HuH7 cells assessed as inhibition of viral replication after 96 hrs by luciferase reporter gene assay; format: functional, cell-based, Hepacivirus hominis; conditions: genotype 1b Con1, Huh-7, 96 h
[8] = target: Hepatitis C virus serine protease, NS3/NS4A (Hepatitis C virus, UniProt A3EZI9+D2K2A8, D168A); assay: Inhibition of HCV genotype 1a NS3/4A protease D168A mutant using Ac-DE-Dap(QXL 520)-EE-Abu-psi-[COO]AS-C(5-FAMsp)-NH2 as substrate preincubated for 1 hr followed by substrate addition; parameters: species or system Hepatitis C virus subtype 1a
Procedure, shortened: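 NS3/4A protease domain at 2 nM pre-incubated 1 h at room temperature with increasing inhibitor (at least 12 concentrations) in 50 mM Tris, 5% glycerol, 10 mM DTT, 0.6 mM LDAO, 4% DMSO. Reaction started with FRET substrate (final 200 nM), monitored kinetically (ex 485/em 530 nm). Three independent data sets; global Morrison fit for Ki.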

| Compound | Ki [1] | EC50 (Hepatitis C virus [2]) | Ki [3] | EC50 (Hepatitis C virus [4]) | EC50 (Hepatitis C virus [5]) | EC50 (Hepatitis C virus [6]) | EC50 (Hepatitis C virus [7]) | Ki [8] |
| --- | --- | --- | --- | --- | --- | --- | --- | --- |
| COc1ccc2nc(Cl)c(O[C@@H]3C[C@H]4C(=O)N[C@]5(C(=O)NS(=O)(=O)C6(C)CC6)C[C@H]5/C=C\CCCCC[C@H](NC(=O)OC5CCCC5)C(=O)N4C3)nc2c1 | 0.44 nM | 4.32 nM | 61 nM | 0.56 nM | 1.09 nM | 0.97 nM | 0.15 nM | 25.7 nM |
| COc1ccc2nc(C(F)(F)F)c(O[C@@H]3C[C@H]4C(=O)N[C@]5(C(=O)NS(=O)(=O)C6(C)CC6)C[C@H]5/C=C\CCCCC[C@H](NC(=O)OC(C)(C)C)C(=O)N4C3)nc2c1 | 5.77 nM | 20.5 nM | 231 nM | 2.3 nM | 8.31 nM | 8.64 nM | 1.52 nM | 118 nM |
| COc1ccc2nc(Cl)c(O[C@@H]3C[C@H]4C(=O)N[C@]5(C(=O)NS(=O)(=O)C6(C)CC6)C[C@H]5/C=C\CCCCC[C@H](NC(=O)OC(C)(C)C)C(=O)N4C3)nc2c1 | 1.11 nM | 8.86 nM | 53.6 nM | 0.4 nM | 0.49 nM | 1.07 nM | 0.18 nM | 77.7 nM |
| COc1ccc2nc(C)c(O[C@@H]3C[C@H]4C(=O)N[C@]5(C(=O)NS(=O)(=O)C6(C)CC6)C[C@H]5/C=C\CCCCC[C@H](NC(=O)OC(C)(C)C)C(=O)N4C3)nc2c1 | 3.6 nM | 1.57 nM | 119 nM | 0.8 nM | 1.6 nM | 2.37 nM | 0.3 nM | 52 nM |
| COc1ccc2nc(C)c(O[C@@H]3C[C@H]4C(=O)N[C@]5(C(=O)NS(=O)(=O)C6(C)CC6)C[C@H]5/C=C\CCCCC[C@H](NC(=O)OC5CCCC5)C(=O)N4C3)nc2c1 | 1.13 nM | 3.99 nM | 121 nM | 1.09 nM | – | 2.16 nM | 0.13 nM | 36.3 nM |
| COc1ccc2nc(C)c(O[C@@H]3C[C@H]4C(=O)N[C@]5(C(=O)NS(=O)(=O)C6CC6)C[C@H]5/C=C\CCCCC[C@H](NC(=O)OC5CCCC5)C(=O)N4C3)nc2c1 | 0.93 nM | 2.88 nM | 147 nM | 0.89 nM | 4.32 nM | 2.63 nM | 0.11 nM | 31.9 nM |
| COc1ccc2nc(C)c(O[C@@H]3C[C@H]4C(=O)N[C@]5(C(=O)NS(=O)(=O)C6CC6)C[C@H]5/C=C\CCCCC[C@H](NC(=O)OC(C)(C)C)C(=O)N4C3)nc2c1 | 3.4 nM | 5.95 nM | 152 nM | 1.17 nM | 3.17 nM | 4.24 nM | 0.39 nM | 50.9 nM |
| COc1ccc2nc(C(F)(F)F)c(O[C@@H]3C[C@H]4C(=O)N[C@]5(C(=O)NS(=O)(=O)C6CC6)C[C@H]5/C=C\CCCCC[C@H](NC(=O)OC(C)(C)C)C(=O)N4C3)nc2c1 | 13.3 nM | 36.2 nM | 344 nM | 3.45 nM | 17.1 nM | 16.8 nM | 1.98 nM | 157 nM |
| COc1ccc2nc(C(C)C)c(O[C@@H]3C[C@H]4C(=O)N[C@]5(C(=O)NS(=O)(=O)C6CC6)C[C@H]5/C=C\CCCCC[C@H](NC(=O)OC(C)(C)C)C(=O)N4C3)nc2c1 | 4.27 nM | 25.7 nM | – | 5.02 nM | 23.7 nM | 15.3 nM | 1.43 nM | 239 nM |
| CCc1nc2ccc(OC)cc2nc1O[C@@H]1C[C@H]2C(=O)N[C@]3(C(=O)NS(=O)(=O)C4CC4)C[C@H]3/C=C\CCCCC[C@H](NC(=O)OC3CCCC3)C(=O)N2C1 | 1.24 nM | 11.8 nM | 211 nM | 2.08 nM | 11.9 nM | 3.6 nM | 0.14 nM | 52.3 nM |
| COc1ccc2nc(C(F)(F)F)c(O[C@@H]3C[C@H]4C(=O)N[C@]5(C(=O)NS(=O)(=O)C6(C)CC6)C[C@H]5/C=C\CCCCC[C@H](NC(=O)OC5CCCC5)C(=O)N4C3)nc2c1 | 8.14 nM | 75.9 nM | 433 nM | 6.9 nM | 11.4 nM | 8.46 nM | 4.04 nM | 110 nM |
| CCc1nc2ccc(OC)cc2nc1O[C@@H]1C[C@H]2C(=O)N[C@]3(C(=O)NS(=O)(=O)C4CC4)C[C@H]3/C=C\CCCCC[C@H](NC(=O)OC(C)(C)C)C(=O)N2C1 | 3.29 nM | 9.65 nM | 204 nM | 1.75 nM | 9.1 nM | 6.31 nM | 0.33 nM | 82.4 nM |
| COc1ccc2nc(C(C)C)c(O[C@@H]3C[C@H]4C(=O)N[C@]5(C(=O)NS(=O)(=O)C6(C)CC6)C[C@H]5/C=C\CCCCC[C@H](NC(=O)OC5CCCC5)C(=O)N4C3)nc2c1 | 1.34 nM | 27.6 nM | – | 6.83 nM | 18.2 nM | 7.91 nM | 0.59 nM | 156 nM |
| COc1ccc2nc(C(C)C)c(O[C@@H]3C[C@H]4C(=O)N[C@]5(C(=O)NS(=O)(=O)C6(C)CC6)C[C@H]5/C=C\CCCCC[C@H](NC(=O)OC(C)(C)C)C(=O)N4C3)nc2c1 | 0.58 nM | 21.2 nM | – | 4.14 nM | 18.1 nM | 11.9 nM | 1.86 nM | 211 nM |
| CCc1nc2ccc(OC)cc2nc1O[C@@H]1C[C@H]2C(=O)N[C@]3(C(=O)NS(=O)(=O)C4(C)CC4)C[C@H]3/C=C\CCCCC[C@H](NC(=O)OC3CCCC3)C(=O)N2C1 | 1.37 nM | 10.6 nM | 186 nM | 2.07 nM | 7.08 nM | 3.45 nM | 0.16 nM | 55.2 nM |
| COc1ccc2nc(Cl)c(O[C@@H]3C[C@H]4C(=O)N[C@]5(C(=O)NS(=O)(=O)C6CC6)C[C@H]5/C=C\CCCCC[C@H](NC(=O)OC5CCCC5)C(=O)N4C3)nc2c1 | 0.49 nM | 3.55 nM | 85.6 nM | 0.59 nM | 1.55 nM | 1.32 nM | 0.15 nM | 30.6 nM |
| CCc1nc2ccccc2nc1O[C@@H]1C[C@H]2C(=O)N[C@]3(C(=O)NS(=O)(=O)C4CC4)C[C@H]3/C=C\CCCCC[C@H](NC(=O)OC(C)(C)C)C(=O)N2C1 | 7.18 nM | 10.6 nM | – | 1.81 nM | 14 nM | 8.55 nM | 0.46 nM | 190 nM |
| CCc1nc2ccc(OC)cc2nc1O[C@@H]1C[C@H]2C(=O)N[C@]3(C(=O)NS(=O)(=O)C4(C)CC4)C[C@H]3/C=C\CCCCC[C@H](NC(=O)OC(C)(C)C)C(=O)N2C1 | 1.82 nM | 4.52 nM | 171 nM | 1.8 nM | 6.42 nM | 4.97 nM | 0.43 nM | 55.2 nM |
| COc1ccc2nc(C(C)C)c(O[C@@H]3C[C@H]4C(=O)N[C@]5(C(=O)NS(=O)(=O)C6CC6)C[C@H]5/C=C\CCCCC[C@H](NC(=O)OC5CCCC5)C(=O)N4C3)nc2c1 | 1.44 nM | 32.1 nM | – | 7.63 nM | 30.1 nM | 7.96 nM | 0.48 nM | 161 nM |
| COc1ccc2nc(Cl)c(O[C@@H]3C[C@H]4C(=O)N[C@]5(C(=O)NS(=O)(=O)C6CC6)C[C@H]5/C=C\CCCCC[C@H](NC(=O)OC(C)(C)C)C(=O)N4C3)nc2c1 | 1.07 nM | 16.2 nM | 67.5 nM | 0.44 nM | 0.73 nM | 1.42 nM | 0.16 nM | 39.8 nM |
| CCc1nc2ccccc2nc1O[C@@H]1C[C@H]2C(=O)N[C@]3(C(=O)NS(=O)(=O)C4CC4)C[C@H]3/C=C\CCCCC[C@H](NC(=O)OC3CCCC3)C(=O)N2C1 | 1.99 nM | 24.6 nM | – | 4.28 nM | 19.3 nM | 7.5 nM | 0.24 nM | 107 nM |
| COc1ccc2nc(C(F)(F)F)c(O[C@@H]3C[C@H]4C(=O)N[C@]5(C(=O)NS(=O)(=O)C6CC6)C[C@H]5/C=C\CCCCC[C@H](NC(=O)OC5CCCC5)C(=O)N4C3)nc2c1 | 7.55 nM | 117 nM | 757 nM | 7.97 nM | 24 nM | 15.1 nM | 4.86 nM | 115 nM |
